Series [1] can be described thus: Antiproliferative activity against human DU145 cells after 3 days by SRB method. The series is classed as functional. Particulars: DU-145, 72 h. Put shortly: (§1)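 Freshly trypsinized cells seeded at 1500–7500 per well with compound added from DMSO-diluted stock. After 3 days, attached cells fixed with cold 50% TCA, stained with 0.4% SRB, and bound dye solubilized. Value is the mean of three independent determinations.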
A general note: In SRB staining, fixed cells bind dye roughly in proportion to their protein.

The next series relates to A549. In words: Antiproliferative activity against human A549 cells after 3 days by SRB method. The series is classed as functional. The conditions noted are these: A549, 72 h. Put shortly:
as §1

Series [2] is described as follows: Antiproliferative activity against human KBVIN cells after 3 days by SRB method. The series is classed as functional. The conditions noted are these: 72 h. Put shortly:
as §1

In series [3] the target is Cyclin-dependent kinase 2/cyclin E1 (Homo sapiens, UniProt P24941). In words: Inhibition of CDK2/cyclin E1 (unknown origin) expressed in Sf9 insect cells using UlightCFFKNIVTPRTPPPSQGK-amide substrate after 15 mins by […].
For a further series, the target named is CDK9/cyclin T1 (Homo sapiens, UniProt P50750). Kind of series: Inhibition of CDK9/Cyclin-T1 (unknown origin) using UlightCFFKNIVTPRTPPPSQGK-amide substrate after 90 mins by […]. The series is classed as protein-complex assay.
CDK9/cyclin T1, sequence (O60563 whole entry): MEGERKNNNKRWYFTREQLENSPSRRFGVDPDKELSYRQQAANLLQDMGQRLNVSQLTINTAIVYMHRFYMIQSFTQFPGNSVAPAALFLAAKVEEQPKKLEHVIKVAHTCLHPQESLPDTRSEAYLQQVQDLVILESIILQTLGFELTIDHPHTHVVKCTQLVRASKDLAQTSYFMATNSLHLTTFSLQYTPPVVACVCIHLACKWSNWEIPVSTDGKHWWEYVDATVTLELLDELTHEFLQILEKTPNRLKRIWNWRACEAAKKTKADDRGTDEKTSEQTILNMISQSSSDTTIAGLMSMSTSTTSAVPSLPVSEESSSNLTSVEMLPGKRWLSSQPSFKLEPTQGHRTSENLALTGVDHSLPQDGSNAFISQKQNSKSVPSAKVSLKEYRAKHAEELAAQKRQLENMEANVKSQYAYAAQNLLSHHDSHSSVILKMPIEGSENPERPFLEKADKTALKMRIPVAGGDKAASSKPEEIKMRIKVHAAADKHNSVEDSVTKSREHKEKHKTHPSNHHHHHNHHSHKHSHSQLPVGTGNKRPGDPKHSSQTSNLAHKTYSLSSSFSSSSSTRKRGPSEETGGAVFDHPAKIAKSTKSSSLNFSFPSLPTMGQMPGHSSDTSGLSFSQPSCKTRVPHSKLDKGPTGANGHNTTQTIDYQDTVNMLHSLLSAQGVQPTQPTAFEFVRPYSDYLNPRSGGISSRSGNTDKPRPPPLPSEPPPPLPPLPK
CDK9/cyclin T1, sequence (P50750 whole entry): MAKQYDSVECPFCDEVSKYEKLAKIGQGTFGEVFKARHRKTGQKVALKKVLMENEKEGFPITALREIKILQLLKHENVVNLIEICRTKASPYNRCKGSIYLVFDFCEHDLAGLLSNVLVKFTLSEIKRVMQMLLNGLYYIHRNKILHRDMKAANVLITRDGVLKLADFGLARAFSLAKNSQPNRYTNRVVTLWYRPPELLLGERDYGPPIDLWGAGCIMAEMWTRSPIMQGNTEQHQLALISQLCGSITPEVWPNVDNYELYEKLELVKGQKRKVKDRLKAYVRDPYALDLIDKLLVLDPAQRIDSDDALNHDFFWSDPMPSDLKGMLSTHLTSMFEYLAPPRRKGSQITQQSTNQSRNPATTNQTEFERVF
Series [4] relates to Human immunodeficiency virus 1. In words: Antiviral activity against Human immunodeficiency virus 1 NL 4-3 infected in MT4 cells measured on day 4 post infection by p24 assay. The series is classed as functional, organism-based. Particulars: Human immunodeficiency virus 1, NL 4-3, MT4, 96 h.
Series [5] is described as follows: Therapeutic index, ratio of IC50 for human MT4 cells to EC50 for Human immunodeficiency virus 1 NL 4-3. The series is classed as cell-based. Particulars: read-out: Ratio IC50/EC50.
The test system of the next series is MT4. In words: Cytotoxicity against human MT4 cells. The series is classed as cell-based.

One may read the GI50 as the concentration giving 50% growth inhibition. High values mean lower sensitivity of the cells, low ones greater sensitivity of the cells. For the compound `CN(C)c1ccc(C(=O)Nc2cccc(Nc3ncc(F)c(Nc4ccc(F)cc4)n3)c2)cc1`, the GI50 (in series [1]; in the series with A549; in series [2]) was above 10 µM each time.
As for `O=C(Nc1ccccn1)c1cccc(Nc2ncc(F)c(Nc3ccc(F)cc3)n2)c1`, the figures for the GI50 (in series [1]; in the series with A549; in series [2]) were 15.1 µM, 15.3 µM and 13.7 µM, respectively.
In the same order, the values of `COc1ccc(N2CCOCC2)cc1Nc1ncc(F)c(Nc2ccc(F)cc2)n1` are above 10 µM, 18.3 µM and above 10 µM.
The corresponding values for `O=C(Nc1nccs1)c1cccc(Nc2ncc(F)c(Nc3ccc(F)cc3)n2)c1` are above 10 µM, above 10 µM and above 10 µM.
The corresponding values for `O=C(Nc1cccc(Nc2ncc(F)c(Nc3ccc(F)cc3)n2)c1)c1ccccc1` are above 10 µM, 37.8 µM and above 10 µM.
`O=C(Nc1ccc2c(c1)OCO2)c1cccc(Nc2ncc(F)c(Nc3ccc(F)cc3)n2)c1`: the GI50 in series [1] was found to be 11.6 µM; in the series with A549 it was 12.9 µM; in series [2] it was 12 µM.
Usually IC50 stands for the midpoint of a concentration-inhibition curve. Read a low IC50 as greater potency. Regarding `CN1CCN(C(=O)c2cccc(Nc3ncc(F)c(Nc4ccc(F)cc4)n3)c2)CC1`, the IC50 was determined as 22.1 µM in series [3] and 11.3 µM against CDK9/cyclin T1. For the same compound, the GI50 stood at 10.9 µM in series [1], 9.07 µM with A549 and 12.3 µM in series [2].
Take `CN1CCC(C(=O)Nc2cccc(Nc3ncc(F)c(Nc4ccc(F)cc4)n3)c2)CC1`: the IC50 stood at 1.24 µM in series [3] and 2.45 µM on CDK9/cyclin T1. Moreover, the GI50 in series [1] was determined as 1.15 µM; with A549, 1.33 µM; in series [2], 11.9 µM.
Consider `Fc1cnc(Nc2cccc(N3CCOCC3)c2)nc1Nc1cc(Cl)cc(Cl)c1`, for which the figures for the GI50 (in series [1]; in the series with A549; in series [2]) were above 10 µM, 11.6 µM and 22.5 µM, respectively.
Regarding `O=C(c1cccc(Nc2ncc(F)c(Nc3ccc(F)cc3)n2)c1)N1CCOCC1`, the GI50 is 11.9 µM in series [1], 11.2 µM with A549 and 13.1 µM in series [2].
On to `O=C(Nc1cccc(Nc2ncc(F)c(Nc3ccc(F)cc3)n2)c1)c1ccncc1`, for which the figures for the IC50 (in series [3]; on CDK9/cyclin T1) were 15.3 µM and 2.57 µM, respectively. For the same compound, the GI50 stood at 4.33 µM in series [1], 1.65 µM with A549 and 4.57 µM in series [2].
Regarding `O=C(Nc1ccc(C(F)(F)F)cc1)c1cccc(Nc2ncc(F)c(Nc3ccc(F)cc3)n2)c1`, the GI50 (in series [1]; with A549; in series [2]) was above 10 µM in each case.
Regarding `O=C(Nc1cccc(Nc2ncc(F)c(Nc3ccc(F)cc3)n2)c1)c1cccc([N+](=O)[O-])c1`, the figures for the GI50 (in series [1]; in the series with A549; in series [2]) were 12.6 µM, 7.25 µM and 11.3 µM, respectively.
The corresponding values for `O=C(NCCO)c1cccc(Nc2ncc(F)c(Nc3ccc(F)cc3)n2)c1` are 13.4 µM, 11.8 µM and 21.4 µM.
In the same order, the values of `Fc1cnc(Nc2cccc(N3CCOCC3)c2)nc1Nc1ccc(Cl)c(Cl)c1` are above 10 µM, 12 µM and above 10 µM.
Consider `COc1ccc(N2CCN(C)CC2)cc1Nc1ncc(F)c(Nc2ccc(F)cc2)n1`, for which the half-inhibitory concentration (IC50) (in series [3]; on CDK9/cyclin T1) was above 10 µM in each case. Also, the GI50 in series [1] is 0.91 µM; in the series with A549, 1.13 µM; in series [2] it was 0.91 µM.
Regarding `COCC(=O)Nc1cccc(Nc2ncc(F)c(Nc3ccc(F)cc3)n2)c1`, the values for the IC50 (in series [3]; against CDK9/cyclin T1) were 3.27 µM and 2.02 µM, respectively. For the same compound, the GI50 in series [1] came out at 4.46 µM; in the series on A549 it was 2.05 µM; in series [2] it was 3.94 µM.
Consider `COc1ccc(NC(=O)c2cccc(Nc3ncc(F)c(Nc4ccc(F)cc4)n3)c2)cc1`, for which the GI50 was above 10 µM in series [1], 11 µM in the series with A549 and 15.7 µM in series [2].
In the same order, the values of `O=C(Nc1cc(Cl)cc(Cl)c1)c1cccc(Nc2ncc(F)c(Nc3ccc(F)cc3)n2)c1` are 17.5 µM, 17.4 µM and 20.7 µM.
The corresponding values for `O=C(Nc1cccc(Nc2ncc(F)c(Nc3ccc(F)cc3)n2)c1)c1cnccn1` are 26.4 µM, 10.3 µM and 20.1 µM.
`Fc1ccc(Nc2nc(Nc3cccc(N4CCOCC4)c3)ncc2F)cc1`: the GI50 was above 10 µM in series [1], 3.83 µM in the series on A549 and above 10 µM in series [2].
For the compound `Cn1ccnc1NC(=O)c1cccc(Nc2ncc(F)c(Nc3ccc(F)cc3)n2)c1`, the GI50 in series [1] was 15.1 µM; with A549 it was 10.1 µM; in series [2], 13.1 µM.
The corresponding values for `CS(=O)(=O)N1CCN(C(=O)c2cccc(Nc3ncc(F)c(Nc4ccc(F)cc4)n3)c2)CC1` are 17.9 µM, 12.2 µM and above 10 µM.
Broadly, the EC50 is the concentration needed to bring the measured effect to its halfway point. A lower EC50 goes with greater potency. Take `Fc1cnc(Nc2cccc(N3CCOCC3)c2)nc1Nc1c(F)cccc1F`: the IC50 is 5.85 µM in series [3], 0.33 µM at CDK9/cyclin T1 and 10.2 µM in the series on MT4. This compound also gave an EC50 in series [4] of 1.37 µM. Besides, the GI50 in series [1] was 4.24 µM; in the series with A549 it was 1.09 µM; in series [2], above 10 µM. The selectivity ratio in series [5] came out at 7.45.
`COc1cc(NC(=O)c2cccc(Nc3ncc(F)c(Nc4ccc(F)cc4)n3)c2)cc(OC)c1`: the figures for the GI50 (in series [1]; with A549; in series [2]) were 13.7 µM, 13.8 µM and 12.7 µM, respectively.
Take `CC(=O)N1CCCN(C(=O)c2cccc(Nc3ncc(F)c(Nc4ccc(F)cc4)n3)c2)CC1`: the results for the IC50 (in series [3]; at CDK9/cyclin T1) were 60.6 µM and 15.6 µM, respectively. Besides, in series [4], the response was half-maximal at 7.08 µM (EC50). Also, the results for the GI50 (in series [1]; in the series with A549; in series [2]) were 15.7 µM, 9.96 µM and 16.7 µM, respectively. Also, the selectivity ratio in series [5] is 2.18.
Regarding `O=C(Nc1ccc(N2CCOCC2)cc1)c1cccc(Nc2ncc(F)c(Nc3ccc(F)cc3)n2)c1`, the GI50 (in series [1]; in the series on A549; in series [2]) was above 10 µM throughout.
With `CN(C)CCNC(=O)c1cccc(Nc2ncc(F)c(Nc3ccc(F)cc3)n2)c1`, the results for the IC50 (in series [3]; against CDK9/cyclin T1) were 4.65 µM and 1.72 µM, respectively. Further, the values for the GI50 (in series [1]; in the series with A549; in series [2]) were 4.34 µM, 1.45 µM and 7.26 µM, respectively.
For `O=C(c1cccc(Nc2ncc(F)c(Nc3ccc(F)cc3)n2)c1)N1CCCCC1`, the GI50 in series [1] amounted to 13 µM; in the series on A549, 13.2 µM; in series [2] it was 13.8 µM.
Consider `CN1CC[C@H](c2c(O)cc(O)c3c(=O)cc(-c4ccccc4Cl)oc23)[C@H](O)C1` [ALVOCIDIB], for which, in series [4], the midpoint of the response, the EC50, lay at 0.015 µM. The GI50 in series [1] stood at 0.15 µM; with A549 it was 0.14 µM; in series [2], 0.18 µM. The compound also gave an IC50 in the series on MT4 of 0.067 µM.
